{"source": "ChEMBL document CHEMBL1275434", "about": "“In vitro evaluation of CBR-2092, a novel rifamycin-quinolone hybrid antibiotic: studies of the mode of action in Staphylococcus aureus” (Antimicrob Agents Chemother, 2008)", "key": {"Staphylococcus aureus [1]": {"system": "Staphylococcus aureus", "experiment": "Antimicrobial activity against wild-type Staphylococcus aureus CB190", "format": "functional"}, "Staphylococcus aureus [2]": {"system": "Staphylococcus aureus", "experiment": "Antimicrobial activity against Staphylococcus aureus CB1880 harboring rpoB R484H mutant gene by agar dilution method", "format": "functional", "method_in_brief": "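CLSI agar dilution MIC on MHII base medium against stepwise-passage isolates; passage was in MHII broth without polysorbate 80, daily at 37°C.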"}, "Staphylococcus aureus [3]": {"system": "Staphylococcus aureus", "experiment": "Antimicrobial activity against Staphylococcus aureus CB1881 harboring rpoB R484H mutant gene and L520 deficient gyrA gene", "format": "functional"}, "Staphylococcus aureus [4]": {"system": "Staphylococcus aureus", "experiment": "Antimicrobial activity against Staphylococcus aureus CB1884 harboring rpoB R484H mutant gene, L520 deficient gyrA gene, gyrA S84L mutant gene, R236 duplicated par C gene and parCH103Y mutant gene by broth microdilution", "format": "functional", "method_in_brief": "(§1)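 CLSI broth microdilution MIC in MHII broth with 0.002% (vol/vol) polysorbate 80. Isolates came from daily stepwise broth passage at sub-MIC drug (MHII without polysorbate 80, 10^6 CFU/ml inoculum, 20–24 h shaking at 37°C), were purified drug-free, and were sequenced at target loci.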"}, "Staphylococcus aureus [5]": {"system": "Staphylococcus aureus", "experiment": "Antimicrobial activity against Staphylococcus aureus CB1875 harboring gyrA […], parC R298K mutant genes and LNVIKEE461 inserted parC gene by broth microdilution method", "format": "functional", "method_in_brief": "as §1"}, "Staphylococcus aureus [6]": {"system": "Staphylococcus aureus", "experiment": "Antimicrobial activity against Staphylococcus aureus CB370 harboring rpoB H481Y mutant gene by broth microdilution method", "format": "functional", "method_in_brief": "(§2)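 CLSI broth microdilution MIC in cation-adjusted Mueller-Hinton (MHII) broth supplemented with 0.002% (vol/vol) polysorbate 80, included to limit compound loss to plastic surfaces.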"}, "Staphylococcus aureus [7]": {"system": "Staphylococcus aureus", "experiment": "Antimicrobial activity against Staphylococcus aureus CB1953 harboring rpoB H481Y, gyrA S84L, gyrA V598I, parC S80F, parC R570H mutant genes selected after CBR-2092 exposure for 7 days by broth microdilution method", "format": "functional", "settings": "CB1953, 168 h", "method_in_brief": "as §2"}, "Staphylococcus aureus [8]": {"system": "Staphylococcus aureus", "experiment": "Antimicrobial activity against Staphylococcus aureus CB812 harboring rpo B H481Y and gyrA S84L mutant genes by broth microdilution method", "format": "functional", "method_in_brief": "as §2"}, "Staphylococcus aureus [9]": {"system": "Staphylococcus aureus", "experiment": "Antimicrobial activity against Staphylococcus aureus CB1327 harboring rpoB H481Y and gyrA S84L mutant genes selected after 0.2 ug/ml drug exposure by broth microdilution method", "format": "functional", "method_in_brief": "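CLSI broth microdilution MIC in cation-adjusted Mueller-Hinton (MHII) broth with 0.002% (vol/vol) polysorbate 80. Single-step mutants were selected on agar […], purified by drug-free passage, their phenotype re-verified, and resistance loci sequenced.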"}, "Staphylococcus aureus [10]": {"system": "Staphylococcus aureus", "experiment": "Antimicrobial activity against Staphylococcus aureus CB1335 harboring rpoB H481Y, parC S80F, parE E474Q and gyrA S84L mutant genes selected after 0.8 ug/ml drug exposure by broth microdilution method", "format": "functional"}, "Staphylococcus aureus [11]": {"system": "Staphylococcus aureus", "experiment": "Antimicrobial activity against Staphylococcus aureus CB815 harboring rpoB H481Y, gyrA S84L and parC S80F mutant genes by broth microdilution method"}}, "data": [{"smiles": "CO[C@H]1/C=C/O[C@@]2(C)Oc3c(C)c(O)c4c(O)c(c(/C=N/N5CCC(N(C)C6([C@@H]7CCN(c8c(F)cn9c(=O)c(C(=O)O)cc(C%10CC%10)c9c8C)C7)CC6)CC5)c(O)c4c3C2=O)NC(=O)/C(C)=C\\C=C\\[C@H](C)[C@H](O)[C@@H](C)[C@@H](O)[C@@H](C)[C@H](OC(C)=O)[C@@H]1C", "values": [{"measurement": "Time", "setting": "Staphylococcus aureus [1]", "value": 38, "unit": "min"}, {"measurement": "MIC", "setting": "Staphylococcus aureus [2]", "value": 0.032, "unit": "µg/mL"}, {"measurement": "Time", "setting": "Staphylococcus aureus [3]", "value": 41, "unit": "min"}, {"measurement": "MIC", "setting": "Staphylococcus aureus [4]", "value": 64, "unit": "µg/mL"}, {"measurement": "MIC", "setting": "Staphylococcus aureus [5]", "value": 0.008, "unit": "µg/mL"}, {"measurement": "MIC", "setting": "Staphylococcus aureus [6]", "value": 0.12, "unit": "µg/mL"}, {"measurement": "MIC", "setting": "Staphylococcus aureus [7]", "value": 16, "unit": "µg/mL"}, {"measurement": "MIC", "setting": "Staphylococcus aureus [8]", "value": 0.5, "unit": "µg/mL"}, {"measurement": "MIC", "setting": "Staphylococcus aureus [9]", "value": 0.5, "unit": "µg/mL"}, {"measurement": "MIC", "setting": "Staphylococcus aureus [10]", "value": "> 16", "unit": "µg/mL"}, {"measurement": "MIC", "setting": "Staphylococcus aureus [11]", "value": 2, "unit": "µg/mL"}]}]}
